Data set [1] can be described thus: Half life of compound was determined in dog. It counts as ADME, organism-based, Canis lupus familiaris. The note with it: in vivo. The gist of the method: (§1)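 Dogs given 0.2 mpk iv and 1 mpk po, in water; bioavailability, clearance and half-life taken from the plasma PK profile.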
Data set [2] can be described thus: Bioavailability in dog. It counts as ADME, organism-based, Canis lupus familiaris. The note with it: in vivo. The method in brief:
as §1

Data set [3] can be described thus: Percent binding of compound towards human plasma protein was determined. Type of data set: ADME, cell-free. The method in brief:
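Human plasma, diluted, with ultrafiltration in pH 7.4 buffer at room temperature. Solutions analyzed by HPLC; high-throughput format.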

Data set [4] can be described thus: Plasma clearance in dog was determined. It counts as ADME, organism-based, Canis lupus familiaris. The method in brief: as §1
The nature of data set [5]: Partition coefficient (logP). Type of data set: physicochemical. Conditions: octanol/water. The method in brief: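 Partitioning between octanol and pH 7.4 buffer.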
The target in another data set is Integrin alpha-V/beta-3 (Homo sapiens, UniProt P05106+P06756). The experiment in a line: Inhibition of alphaV-beta3 integrin binding. Type of data set: protein-complex assay. The method in brief:
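Scintillation-proximity assay. Displacement of a 125I-labelled iodobenzenesulfonylamino naphthyridine propionic acid radioligand from purified recombinant human αvβ3 is measured.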

A short description of data set [6]: Half life of compound was determined in rhesus monkey. Type of data set: ADME. Conditions: cercopithecidae, in vivo.
Data set [7] is described as follows: Bioavailability of compound was determined in rhesus monkey. It counts as ADME, organism-based, Macaca mulatta. Conditions: in vivo.
Data set [8] in a line: Half life of compound was determined in rat. It counts as ADME, organism-based. The note with it: in vivo.
A short description of data set [9]: Plasma clearance in rhesus monkey was determined. Type of data set: ADME, organism-based. The note with it: cercopithecidae.
The nature of data set [10]: Plasma clearance in rat was determined. Type of data set: ADME, organism-based.
Data set [11] in a line: Bioavailability in rat. It counts as ADME, organism-based. Conditions: in vivo.
Data set [12] is filed under the species Rattus norvegicus. The data set can be described thus: Inhibitory effect of 10 mpk compound b.i.d. for 28 days was determined by bone mineral density in ovariectomized female rat. It counts as functional. The method in brief: (§2)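 Female rats ovariectomized and, within 24 h, dosed orally b.i.d. for 28 days (n = 10/group), with sham and OVX-vehicle groups. BMD measured by DXA at the distal femoral metaphysis and central femur. Result expressed as DFM:central BMD ratio (mean ± SEM).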

The species entered for data set [13] is Rattus norvegicus. The data set can be described thus: Inhibitory effect of 30 mpk compound b.i.d. for 28 days was determined by bone mineral density in ovariectomized female rat. It counts as functional. The gist of the method:
as §2

The species named for data set [14] is Rattus norvegicus. The data set can be described thus: distal femoral metaphysis bone mineral density in young male rat after constant infusion of compound was determined. It counts as functional. The gist of the method: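 Growing male Sprague–Dawley rats (160 g) treated 10 days. Compound at 60 mg/mL in water with <1 equiv 1 N HCl, given by implanted subcutaneous osmotic minipump to a steady-state concentration of 800 nM (n = 15). PK checked in 3 parallel rats. Alendronate control 0.005 mpk sc qd. Right femur excised, stored in 70% ethanol, DFM BMD by DXA.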

Data set [15] in a line: Selectivity for alphaV-beta3 over alphaV-beta5 integrins. On the set-up: species or system Homo sapiens. The gist of the method: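 αvβ3 binding is measured by SPA displacement of a 125I-iodobenzenesulfonylamino radioligand from purified recombinant human αvβ3. The αvβ5 counterscreen uses the same radioligand displaced from purified recombinant αvβ5 in a similar SPA.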

This is an account of results in ChEMBL document CHEMBL1145748, “Nonpeptide alphavbeta3 antagonists. 8. In vitro and in vivo evaluation of a potent alphavbeta3 antagonist for the prevention and treatment of osteoporosis” (J Med Chem, 2003).

pIC50: −log10 of the molar value.

The term half-life denotes the time needed for the level to fall by half in the phase considered. The term bioavailability denotes the share of a dose that reaches the circulation, judged against a reference dose that is usually intravenous. For orientation: clearance means a measure of how efficiently the substance is removed, as volume per time. The term logP denotes the decadic logarithm of the partition coefficient of the neutral form, usually between octanol and water. By pIC50 is commonly meant −log10 of the IC50, conventionally taken in molar units.

Sequence of Integrin alpha-V/beta-3 (P05106 27-788 limits assumed): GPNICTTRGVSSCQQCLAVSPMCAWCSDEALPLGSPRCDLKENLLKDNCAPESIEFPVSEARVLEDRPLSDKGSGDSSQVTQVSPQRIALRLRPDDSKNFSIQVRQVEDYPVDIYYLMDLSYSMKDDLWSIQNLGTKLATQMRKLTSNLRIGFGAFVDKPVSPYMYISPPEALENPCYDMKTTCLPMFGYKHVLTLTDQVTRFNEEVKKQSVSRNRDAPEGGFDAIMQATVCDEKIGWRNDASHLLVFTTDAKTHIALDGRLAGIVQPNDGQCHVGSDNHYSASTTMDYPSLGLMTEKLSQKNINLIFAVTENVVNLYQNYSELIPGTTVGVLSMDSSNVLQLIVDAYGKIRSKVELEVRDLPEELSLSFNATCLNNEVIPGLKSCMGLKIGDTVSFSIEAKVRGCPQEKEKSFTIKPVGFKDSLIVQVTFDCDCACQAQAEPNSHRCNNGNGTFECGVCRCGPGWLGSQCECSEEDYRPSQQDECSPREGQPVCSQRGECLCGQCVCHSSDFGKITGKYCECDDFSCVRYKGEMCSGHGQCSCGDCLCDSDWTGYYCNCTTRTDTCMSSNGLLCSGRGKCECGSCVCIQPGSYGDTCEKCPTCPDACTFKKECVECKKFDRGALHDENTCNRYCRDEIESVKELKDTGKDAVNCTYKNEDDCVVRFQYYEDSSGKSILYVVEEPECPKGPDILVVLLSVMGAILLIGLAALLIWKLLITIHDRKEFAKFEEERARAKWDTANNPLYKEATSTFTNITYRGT
Sequence of Integrin alpha-V/beta-3 (P06756 31-889 limits assumed): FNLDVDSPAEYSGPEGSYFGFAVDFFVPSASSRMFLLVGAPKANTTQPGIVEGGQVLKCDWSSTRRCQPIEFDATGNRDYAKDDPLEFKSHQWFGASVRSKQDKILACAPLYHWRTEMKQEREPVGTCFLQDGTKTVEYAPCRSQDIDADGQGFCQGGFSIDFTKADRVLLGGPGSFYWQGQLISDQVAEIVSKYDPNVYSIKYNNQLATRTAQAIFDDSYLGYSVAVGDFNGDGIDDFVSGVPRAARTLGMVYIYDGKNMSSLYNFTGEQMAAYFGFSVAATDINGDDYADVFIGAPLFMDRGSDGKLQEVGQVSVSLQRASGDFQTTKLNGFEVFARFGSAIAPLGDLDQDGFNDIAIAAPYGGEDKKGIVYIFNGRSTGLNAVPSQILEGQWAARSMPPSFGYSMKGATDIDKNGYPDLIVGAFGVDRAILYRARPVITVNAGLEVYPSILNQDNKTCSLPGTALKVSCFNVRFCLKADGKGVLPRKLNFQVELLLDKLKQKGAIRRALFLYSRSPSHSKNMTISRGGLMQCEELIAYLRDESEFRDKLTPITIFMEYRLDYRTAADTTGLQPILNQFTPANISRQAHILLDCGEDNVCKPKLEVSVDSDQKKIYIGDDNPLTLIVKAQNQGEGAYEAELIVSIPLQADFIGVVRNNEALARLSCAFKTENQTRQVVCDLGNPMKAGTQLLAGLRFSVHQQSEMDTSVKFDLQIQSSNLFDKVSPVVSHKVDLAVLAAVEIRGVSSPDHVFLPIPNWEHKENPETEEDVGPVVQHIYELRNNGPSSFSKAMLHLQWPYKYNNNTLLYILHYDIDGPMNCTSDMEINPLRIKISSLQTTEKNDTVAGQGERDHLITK
Sequence of Integrin alpha-V/beta-3 (P06756 891-1048 limits assumed): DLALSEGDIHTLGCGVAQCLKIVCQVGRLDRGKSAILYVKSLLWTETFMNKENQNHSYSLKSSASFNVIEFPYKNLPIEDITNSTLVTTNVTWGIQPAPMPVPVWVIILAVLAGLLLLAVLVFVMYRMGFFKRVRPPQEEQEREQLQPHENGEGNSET

For `O=C(O)C[C@@H](c1ccc2c(c1)OCC2)N1CCN(CCCc2ccc3c(n2)NCCC3)C1=O`, the half-life in data set [1] is 2.7 h. Further, the bioavailability in data set [2] was determined as 75%. The molecule also showed a Plasma protein binding in [3] of 98%. Further, the clearance in data set [4] amounted to 4.1 mL/min/kg. In addition, the logP in data set [5] worked out at 0.8. For the same molecule, on Integrin alpha-V/beta-3, the negative logarithm of the IC50 (pIC50) is 10.00.
For `COc1ccc([C@H](CC(=O)O)N2CCN(CCCc3ccc4c(n3)NC(=O)CC4)C2=O)cn1`, the negative logarithm of the IC50 (pIC50) on Integrin alpha-V/beta-3 was 6.85.
Still for that read-out and setting: to `COc1ccc([C@H](CC(=O)O)N2CCN(CCC(=O)c3ccc4c(n3)NCCC4)C2=O)cn1` belongs 8.52.
For `COc1ccc([C@H](CC(=O)O)N2CCN(CCCc3ccc4c(n3)NCCC4)C2=O)cn1`, the values for the half-life in data set [1], in data set [6] and in data set [8] were 3.5 h, 2 h and 3 h, respectively. Also, the bioavailability in data set [2] was 64%; in data set [7] it was 74%; in [11], 26%. In [3], this molecule gave a Plasma protein binding of 88%. In addition, the clearance worked out at 9 mL/min/kg in data set [9], 47 mL/min/kg in data set [10] and 6.4 mL/min/kg in data set [4]. For the same molecule, the logP in data set [5] was 0.21. Further, the DFM:central BMD ratio in the data set filed under Rattus norvegicus [12] was 0.908; in the data set listed under Rattus norvegicus [13] it was 0.951. The BMD in the data set listed under Rattus norvegicus [14] was determined as 142.2 mg cm**-2. Moreover, the negative logarithm of the IC50 (pIC50) is 8.00 in data set [15] and 10.10 on Integrin alpha-V/beta-3.
For `COc1ccc([C@H](CC(=O)O)N2CCN(CCCc3ccc4c(n3)NCCC4)C2=O)cc1F`, in data set [1], the half-life was 2.6 h. In [2], this molecule returned a bioavailability of 94%. In data set [3], the Plasma protein binding worked out at 95%. In [4], this molecule returned a clearance of 5.1 mL/min/kg. In data set [5], this molecule displayed a logP of 0.82. In addition, the negative logarithm of the IC50 (pIC50) at Integrin alpha-V/beta-3 was 9.46.
Take `COc1ccc([C@H](CC(=O)O)N2CCN(CCCc3ccc4c(n3)NC(O)CC4)C2=O)cn1` (some centres not stated): the negative-log IC50 (pIC50) on Integrin alpha-V/beta-3 is 9.40.
As for `O=C(O)C[C@@H](c1cccnc1)N1CCN(CCCc2ccc3c(n2)NCCC3)C1=O`, in data set [1], the half-life is 0.9 h. This molecule also gave a bioavailability in [2] of 10%. In data set [3], this molecule registered a Plasma protein binding of 61%. In addition, the clearance in [4] worked out at 70 mL/min/kg. The same molecule showed a logP in [5] of -0.55. The pIC50 on Integrin alpha-V/beta-3 is 9.60.
